In ChEMBL document CHEMBL1148612, “Rapid synthesis of triazole-modified resveratrol analogues via click chemistry” (J Med Chem, 2006):

Key:
[1] = system: MDA-MB-231; assay: Cytotoxicity against breast cancer MDA-MB-231 cell line by MTT assay; assay type: functional, cell-based; conditions: Homo sapiens
How it was run: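 MDA-MB-231 cells were screened by MTT in an automated format across decreasing compound concentrations. Viability was expressed as % of untreated control, with 70% of control as the arbitrary cutoff for reduced viability at 10 µM. IC50 values are approximate and were assigned to concentration ranges.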

[2] = system: SH-SY5Y; assay: Cytotoxicity against neuroblastoma SHSY5Y cell line by MTT assay at 100 uM; assay type: functional, Homo sapiens
How it was run: (§1)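 Cells were exposed to compound at 100 µM for 48 h. Values are % viability relative to untreated control cells, given as mean ± SEM of four determinations.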

[3] = system: MDA-MB-231; assay: Cytotoxicity against breast cancer MDA-MB-231 cell line by MTT assay at 100 uM; assay type: functional, Homo sapiens; how it was run: as §1
[4] = system: RBL-2H3; assay: Cytotoxicity against basophilic leukemia RBL 2H3 cell line by MTT assay at 100 uM; assay type: functional, Rattus norvegicus; how it was run: as §1
[5] = system: FG2; assay: Cytotoxicity against human pancreatic carcinoma FG2 cell line by MTT assay at 100 uM; assay type: functional; how it was run: as §1

Structure (SMILES) | IC50 [1] [µM] | also measured
COc1cc(OC)cc(-n2cc(-c3ccc(O)c(OC)c3)nn2)c1 | 10 | 
COc1cc(-n2cc(-c3ccc(N)cc3)nn2)cc(OC)c1OC | > 10 | 
COc1ccc(-n2cc(-c3ccc(O)c(OC)c3)nn2)cc1 | > 10 | 
Nc1ccc(-c2cn(-c3c(O)c(F)cc(F)c3F)nn2)cc1 | > 10 | 
COc1ccc(-c2cn(-c3cc(OC)c(OC)c(OC)c3)nn2)cc1 | > 10 | 
Oc1cc(O)cc(-c2cn(-c3ccc(Oc4ccccc4)cc3)nn2)c1 | > 10 | 
Oc1ccc(-n2cc(-c3cc(O)cc(O)c3)nn2)cc1 |  | Activity [2]: 86.6%; Activity [3]: 95.5%; Activity [4]: 114%; Activity [5]: 91.9%
COc1ccc(-c2cn(-c3ccc(OC(F)(F)F)cc3)nn2)cc1 | 1 | 
COc1cc(-c2cn(-c3ccc(Oc4ccccc4)cc3)nn2)cc(OC)c1OC | 10 | 
COc1ccc(-c2cn(-c3ccc(OC)c(OC)c3)nn2)cc1 | > 10 | 
COc1ccc(-c2cn(-c3ccc(OC(F)(F)F)cc3)nn2)cc1OC | > 1 | 
COc1ccc(-c2cn(-c3ccc(OC)c(OC)c3)nn2)cc1O | > 0.1 | 
COc1ccc(-c2cn(-c3cc(O)cc(O)c3)nn2)cc1 |  | Activity [2]: 62.2%; Activity [3]: 72.2%; Activity [4]: 99.6%; Activity [5]: 83.7%
COc1ccc(-n2cc(-c3cc(OC)c(OC)c(OC)c3)nn2)cc1 | > 10 | 
COc1cc(-c2cn(-c3cc(OC)c(OC)c(OC)c3)nn2)ccc1O | > 10 | 
Nc1ccc(-c2cn(-c3ccc4c(c3)OCO4)nn2)cc1 | > 10 | 
COc1ccc(-n2cc(-c3cc(O)cc(O)c3)nn2)cc1O | > 10 | 
COc1ccc(-c2cn(-c3ccc(Oc4ccccc4)cc3)nn2)cc1 | > 0.1 | 
COc1cc(-c2cn(-c3ccc4c(c3)OCO4)nn2)ccc1O | > 10 | 
COc1cc(OC)cc(-c2cn(-c3c(O)c(F)cc(F)c3F)nn2)c1 | > 10 | 
Oc1cc(O)cc(-c2cn(-c3ccc4c(c3)OCO4)nn2)c1 | > 1 | 
COc1ccc(-c2cn(-c3ccc(OC)cc3)nn2)cc1 | > 0.1 | 
COc1cc(OC)cc(-n2cc(-c3ccc(OC)c(OC)c3)nn2)c1 | > 1 | 
COc1ccc(-n2cc(-c3ccc(N)cc3)nn2)cc1OC | > 10 | 
COc1ccc(-c2cn(-c3cc(OC)cc(OC)c3)nn2)cc1 |  | Activity [2]: 85.9%; Activity [3]: 99.3%; Activity [4]: 113%; Activity [5]: 100.8%
COc1cc(OC)cc(-n2cc(-c3cc(OC)c(OC)c(OC)c3)nn2)c1 | > 1 | 

Structure (SMILES) | IC50 [1] [µM] | also measured
COc1cc(OC)cc(-c2cn(-c3ccc(OC(F)(F)F)cc3)nn2)c1 | > 1 | 
COc1cc(-c2cn(-c3cc(OC)c(OC)c(OC)c3)nn2)cc(OC)c1OC | > 10 | 
Oc1cc(O)cc(-c2cn(-c3ccc(OC(F)(F)F)cc3)nn2)c1 | > 10 | 
COc1cc(-c2cn(-c3c(O)c(F)cc(F)c3F)nn2)ccc1O | 10 | 
COc1ccc(-c2cn(-c3ccc(Oc4ccccc4)cc3)nn2)cc1O | > 10 | 
COc1ccc(-c2cn(-c3ccc4c(c3)OCO4)nn2)cc1 | 1 | 
Oc1ccc(-c2cn(-c3cc(O)cc(O)c3)nn2)cc1 |  | Activity [2]: 93.4%; Activity [3]: 97%; Activity [4]: 110%; Activity [5]: 93.7%
COc1ccc(-n2cc(-c3cc(O)cc(O)c3)nn2)c(OC)c1 | 10 | 
COc1ccc(-n2cc(-c3ccc(O)c(OC)c3)nn2)cc1O | > 10 | 
COc1ccc(-c2cn(-c3ccc(OC)cc3OC)nn2)cc1 | > 10 | 
COc1ccc(-c2cn(-c3ccc(OC(F)(F)F)cc3)nn2)cc1O | > 10 | 
COc1cc(OC)cc(-n2cc(-c3cc(O)cc(O)c3)nn2)c1 | > 10 | 
COc1ccc(-n2cc(-c3cc(O)cc(O)c3)nn2)cc1OC | > 10 | 
COc1cc(OC)cc(-c2cn(-c3cc(OC)c(OC)c(OC)c3)nn2)c1 | > 10 | 
COc1ccc(-n2cc(-c3ccc(N)cc3)nn2)cc1O | > 10 | 
COc1ccc(-n2cc(-c3cc(OC)c(OC)c(OC)c3)nn2)cc1O | 10 | 
COc1ccc(-n2cc(-c3ccc(OC)c(O)c3)nn2)cc1 | > 10 | 
COc1ccc(-c2cn(-c3ccc4c(c3)OCO4)nn2)cc1O | > 10 | 
COc1cc(OC)cc(-c2cn(-c3ccc4c(c3)OCO4)nn2)c1 | > 10 | 
Nc1ccc(-c2cn(-c3ccc(Oc4ccccc4)cc3)nn2)cc1 | > 10 | 
COc1ccc(-n2cc(-c3cc(O)cc(O)c3)nn2)cc1 | > 10 | 
COc1ccc(-n2cc(-c3ccc(N)cc3)nn2)c(OC)c1 | > 10 | 
COc1ccc(-n2cc(-c3ccc(OC)c(OC)c3)nn2)cc1 | > 0.1 | 
COc1cc(OC)cc(-c2cn(-c3cc(OC)cc(OC)c3)nn2)c1 | > 10 | 
COc1ccc(-c2cn(-c3ccc(Oc4ccccc4)cc3)nn2)cc1OC | 10 | 
COc1ccc(-c2cn(-c3ccc4c(c3)OCO4)nn2)cc1OC | 10 | 

Structure (SMILES) | IC50 [1] [µM] | also measured
COc1cc(OC)cc(-c2cn(-c3ccc(OC)c(O)c3)nn2)c1 | > 10 | 
Nc1ccc(-c2cn(-c3ccc(OC(F)(F)F)cc3)nn2)cc1 | > 0.01 | 
COc1cc(-n2cc(-c3cc(O)cc(O)c3)nn2)cc(OC)c1OC | > 10 | 
COc1cc(OC)cc(-c2cn(-c3ccc(OC)cc3OC)nn2)c1 | > 10 | 
COc1cc(OC)cc(-n2cc(-c3ccc(N)cc3)nn2)c1 | > 10 | 
COc1ccc(-c2cn(-c3c(O)c(F)cc(F)c3F)nn2)cc1O | > 10 | 
COc1ccc(-n2cc(-c3ccc(OC)c(O)c3)nn2)c(OC)c1 | > 10 | 
COc1cc(OC)cc(-c2cn(-c3ccc(Oc4ccccc4)cc3)nn2)c1 | > 10 | 
COc1ccc(-c2cn(-c3ccc(OC)c(O)c3)nn2)cc1O | > 10 | 
COc1cc(OC)cc(-n2cc(-c3ccc(OC)c(O)c3)nn2)c1 | > 10 | 
COc1ccc(-n2cc(-c3cc(OC)c(OC)c(OC)c3)nn2)c(OC)c1 | > 10 | 
COc1ccc(-n2cc(-c3ccc(N)cc3)nn2)cc1 | > 0.1 | 
COc1cc(-c2cn(-c3ccc(OC(F)(F)F)cc3)nn2)cc(OC)c1OC | > 10 | 
COc1ccc(-n2cc(-c3cc(OC)cc(OC)c3)nn2)cc1 |  | Activity [2]: 78.6%; Activity [3]: 93.2%; Activity [4]: 116%; Activity [5]: 88.2%
COc1ccc(-c2cn(-c3c(O)c(F)cc(F)c3F)nn2)cc1 | > 1 | 
COc1ccc(-c2cn(-c3cc(OC)c(OC)c(OC)c3)nn2)cc1O | > 10 | 
COc1cc(-c2cn(-c3ccc4c(c3)OCO4)nn2)cc(OC)c1OC | 10 | 
COc1cc(OC)cc(-c2cn(-c3ccc(OC)c(OC)c3)nn2)c1 | 10 | 
COc1cc(-c2cn(-c3ccc(OC(F)(F)F)cc3)nn2)ccc1O | 10 | 
COc1ccc(-c2cn(-c3ccc(OC)c(O)c3)nn2)cc1 | > 0.1 | 
COc1ccc(-n2cc(-c3ccc(OC)c(OC)c3)nn2)cc1O | > 1 | 
COc1ccc(-c2cn(-c3ccc(N)cc3)nn2)cc1O | > 10 | 
COc1ccc(-c2cn(-c3ccc(N)cc3)nn2)cc1 | > 0.1 | 
Oc1ccc(/C=C/c2cc(O)cc(O)c2)cc1 [RESVERATROL] |  | Activity [2]: 33.5%; Activity [3]: 67.9%; Activity [4]: 52.1%; Activity [5]: 42.2%
